Screens from PubChem BioAssay.
An excerpt weighted towards active compounds, which were near 2.3% of everything screened.
MEKK2wt PB1 HTS – raises or lowers MEK5 binding to wildtype human MEKK2 PB1 domain. 290,000 compounds, 1.1% hits. binding response (% of control), % at 10 µM. bead flow cytometry, Alexa488-MEK5 binding to MEKK2 WT; actives lie on both sides. AID 1531; in the data active = binding response below about 67% or above about 130%
Arr AP2 block – human beta-arrestin and AP2 interaction inhibition; inhibition, % at 10 µM; FITC-arrestin peptide / GST-AP2 beads, flow cytometry; AP2 beta2 appendage carries R879A mutation; 340,000 compounds, 0.31% hits; AID 504490;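 active = inhibition above a set limit, near 3 SD of compounds lacking own fluorescence, cut at about 54% in these data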
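Material – AP2 appendage R879A on GSH beads · Buffer or medium – PBS with 0.05% Tween 20 and 0.1% BSA · Probe or stimulus – fluorescein-tagged arrestin peptide at 50 nM final · Incubation – compound with beads 12 min RT, then probe 1 h RT · Detection – high-throughput flow cytometry of beads, ex 488, em 535 nm · Evaluation – percent response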
MEKK2 mut-MEK5 – signal of MEK5 binding to mutant human MEKK2 PB1 domain. bead flow cytometry, Alexa488-MEK5 binding to MEKK2 mutant. percent response, % at 10 µM. AID 1530. 290,000 compounds, 0.35% hits; in the data active = percent response above about 24%, passing the limit was not always enough
MEKK3 PB1 HTS – MEKK3-MEK5 PB1 interaction, increase or decrease | Q99759 | bead-based flow cytometry, Alexa488-MEK5 binding to MEKK3; actives lie on both sides; 0 = blocked by unlabeled MEK5, 100 = vehicle | binding response (% of control), % at 10 µM | 290,000 compounds, 1.4% hits;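 active = binding response more than 3 SD above or below the average of its plate-row segment, actives on both sides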;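 note: Alexa488 bead fluorescence after subtracting the streptavidin-only scavenger bead signal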
Target sequence (Q99759 whole entry, looked up): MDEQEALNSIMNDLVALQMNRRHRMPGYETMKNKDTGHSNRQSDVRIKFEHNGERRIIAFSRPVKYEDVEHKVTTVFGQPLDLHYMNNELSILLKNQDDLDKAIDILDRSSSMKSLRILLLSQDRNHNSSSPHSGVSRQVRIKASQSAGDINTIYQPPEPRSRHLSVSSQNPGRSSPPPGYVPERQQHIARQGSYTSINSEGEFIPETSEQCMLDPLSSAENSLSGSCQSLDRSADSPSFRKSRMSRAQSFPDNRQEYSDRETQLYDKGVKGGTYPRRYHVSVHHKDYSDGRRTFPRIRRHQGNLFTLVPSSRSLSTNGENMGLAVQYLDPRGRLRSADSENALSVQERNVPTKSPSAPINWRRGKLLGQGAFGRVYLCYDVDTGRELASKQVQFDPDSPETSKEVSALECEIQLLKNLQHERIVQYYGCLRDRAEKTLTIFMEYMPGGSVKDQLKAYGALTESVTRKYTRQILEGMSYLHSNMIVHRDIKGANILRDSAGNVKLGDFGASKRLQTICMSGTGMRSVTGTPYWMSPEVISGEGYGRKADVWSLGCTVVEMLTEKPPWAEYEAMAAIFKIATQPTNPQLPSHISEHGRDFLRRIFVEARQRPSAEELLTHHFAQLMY
Arr AP2 CP1 – human beta-arrestin and AP2 interaction inhibition, cherry pick | shares compounds with Arr AP2 block | GST-AP2 beads, FITC arrestin peptide binding, flow cytometry; GST-fused beta2-adaptin appendage, R879A mutant | inhibition, % at 10 µM | 1,300 compounds, 2% hits;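 active = inhibition above a set limit, roughly 3 SD of non-fluorescent compound noise, cut at about 38% in these data; inactive = inhibition at or below that limit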;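 note: loss of bead fluorescence from 50 nM FITC arrestin peptide bound to appendage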
GST-FITC bead – disrupts GST binding to glutathione beads, arrestin-AP2 artifact. shares compounds with Arr AP2 block. GST-fluorescein binding to GSH beads, fluorescence, counter-screen. inhibition, % at 10 µM. 1,300 compounds, 2% hits. AID 588338;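 active = inhibition above 50%, about 3 SD of the inhibition seen with non-fluorescent compounds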;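 note: fluorescein maleimide labelled GST captured on 4 micron glutathione beads; higher means more loss of bead fluorescence from quenching or blocked binding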
Of the large screens only hits and unclear results are named; the others gave an inactive call (follow-up assays come after a bar, where shown).

Cc1ccc(S(=O)(=O)N2CCCCC2)cc1NC(=O)c1ccncc1	none (no result: MEKK2wt PB1 HTS, MEKK2 mut-MEK5, MEKK3 PB1 HTS) | Arr AP2 CP1 inactive | GST-FITC bead inactive
CCC(=O)NC1=C(Cl)C(=O)C(NC(=O)CC)=C(Cl)C1=O	Arr AP2 block 66 | Arr AP2 CP1 61 | GST-FITC bead inactive
Cn1c(=O)[nH]c(=O)c2c1nc(N1CCNCC1)n2Cc1ccccc1Cl	none
COC(=O)c1cn(-c2ccccc2)nc1-c1ccc(OC)cc1	none
CC(C)c1ccc2[nH]c(O)c(N=NC(=O)c3cccc(S(=O)(=O)Nc4ccccc4Cl)c3)c2c1	Arr AP2 block 100 | Arr AP2 CP1 inactive | GST-FITC bead inactive
N#Cc1cn(CCOc2ccc(F)cc2)c2ccccc12	Arr AP2 block 57 | Arr AP2 CP1 inactive | GST-FITC bead inactive
Cc1cccc(OC(C)C(=O)Nc2ccc3c(c2)OCCO3)c1 (configuration not stated)	none (no result: MEKK2wt PB1 HTS, MEKK2 mut-MEK5, MEKK3 PB1 HTS) | Arr AP2 CP1 inactive | GST-FITC bead inactive
CC(C)CCSc1nc2[nH]ncc2c(=O)[nH]1	Arr AP2 block 59 | Arr AP2 CP1 inactive | GST-FITC bead inactive
COC(=O)c1ccccc1NC(=O)N1c2ccccc2CC1C (configuration not stated)	none
O=C1CSC(=S)N1/N=C/c1cc(Br)ccc1O	none (no result: Arr AP2 block)
Nn1c(SCC(=O)N2CCN(S(=O)(=O)c3ccccc3)CC2)nnc1-c1cccs1	Arr AP2 block 99 | Arr AP2 CP1 inactive | GST-FITC bead inactive
CCOc1cccc(-c2cc(=O)[nH][nH]2)c1	Arr AP2 block 74 | Arr AP2 CP1 inactive | GST-FITC bead inactive
O=C(Cc1ccc(Cl)cc1)Nc1ccccc1C(=O)N1CCCCC1	none
Cc1ccc(-n2nc3c(c2NC(=O)c2cc4ccccc4o2)CS(=O)(=O)C3)cc1	Arr AP2 block 57 | Arr AP2 CP1 inactive | GST-FITC bead inactive
O=C(Nc1ccc2c(c1)OCCO2)c1coc2ccccc2c1=O	Arr AP2 block 89 | Arr AP2 CP1 inactive | GST-FITC bead inactive
COc1ccc(/C=N/N=C/c2ccc(OC)c(OC)c2)cc1OC	none
CCSc1nnc(NC(=O)C2C3CCC(C3)C2C(=O)O)s1 (configuration not stated)	Arr AP2 block 60 | Arr AP2 CP1 inactive | GST-FITC bead inactive
COc1ccc(NC(=O)CN2CCCC2)cc1	none
O=c1[nH]n(Cc2ccccc2)c2ccccc12	Arr AP2 block 59 | Arr AP2 CP1 inactive | GST-FITC bead inactive
Cc1ccc(-c2cc(C(F)F)n3ncc(C(=O)N4CCCc5ccccc54)c3n2)cc1	none | Arr AP2 CP1 inactive | GST-FITC bead inactive
Cc1ccccc1OCC(=O)Nc1cccc2nsnc12	Arr AP2 block 101 | Arr AP2 CP1 inactive | GST-FITC bead inactive
Cn1c(/C=N/Nc2nc3ccccc3[nH]2)nc2ccccc21	none
CCOc1ccc(OCC(=O)NCCc2nc3ccccc3[nH]2)cc1	none
Cc1occc1C(=O)N/N=C/C1=C(N2CCOCC2)C(=C\c2ccc(Cl)cc2Cl)/CC1	Arr AP2 block 98 | Arr AP2 CP1 inactive | GST-FITC bead inactive
O=C(NN1C(=O)c2ccccc2C1=O)c1ccncc1	none
CSc1cccc(NC(=S)N(Cc2ccc(C)cc2)Cc2ccccn2)c1	Arr AP2 block 54 | Arr AP2 CP1 inactive | GST-FITC bead inactive
CCCOc1ccc(S(=O)(=O)n2cc(F)c(=O)[nH]c2=O)cc1	none
CNC(=S)N1CCC(NC(=O)C23CC4CC(CC(C4)C2)C3)CC1	Arr AP2 block 56 | Arr AP2 CP1 inactive | GST-FITC bead inactive
COc1cc(-n2c(=O)c3ccccc3n(Cc3cccc(F)c3)c2=O)cc(OC)c1OC	none
Cc1cc(/C=C2/NC(=O)N(Cc3ccccc3F)C2=O)c(C)n1-c1ccccn1	Arr AP2 block 88 | Arr AP2 CP1 inactive | GST-FITC bead 72
COc1cccc(CNC(=O)c2ccc(C)c(S(=O)(=O)N3CCCCC3)c2)c1	none (no result: MEKK2wt PB1 HTS, MEKK2 mut-MEK5, MEKK3 PB1 HTS)
CC(=O)Oc1c2occc2cc2ccc(=O)oc12	none
CC(=O)c1ccc(-n2ccc(=O)cc2)cc1	Arr AP2 block 60 | Arr AP2 CP1 inactive | GST-FITC bead inactive
O=C(OCc1ccc(F)cc1)c1ccc2c(c1)-c1ccccc1C2=O	Arr AP2 block 94 | Arr AP2 CP1 inactive | GST-FITC bead inactive
CCSc1nnc(NC(=O)C2C3C=CC(C3)C2C(=O)O)s1 (configuration not stated)	none
O=C(Cc1ccccc1)c1ccc(O)cc1O	none (no result: MEKK2wt PB1 HTS, MEKK2 mut-MEK5, MEKK3 PB1 HTS)
OCCN1CCN(c2nc(NCc3ccco3)c3ccccc3n2)CC1	none
CCC(=O)NC1=C(NC(C)c2ccccc2)C(=O)c2ccccc2C1=O (configuration not stated)	none
Cc1nc2ccc(F)cc2cc1C(=O)NCC1CCCO1 (configuration not stated)	Arr AP2 block 105 | Arr AP2 CP1 inactive | GST-FITC bead inactive
CC(=O)N1c2cc3ccccc3cc2N(C(C)=O)c2cc3ccccc3cc21	none (no result: MEKK2wt PB1 HTS, MEKK2 mut-MEK5, MEKK3 PB1 HTS)
O=[N+]([O-])c1ccc(C[n+]2cccc3ccc4cccnc4c32)cc1	none
Cn1c(Cl)c(/C=N/OC(=O)c2ccccc2Cl)c2ccccc21	Arr AP2 block 54 | Arr AP2 CP1 inactive | GST-FITC bead inactive
CSc1cccc(NC(=O)CSc2ncccc2C(=O)Oc2cccc([N+](=O)[O-])c2)c1	none
COc1ccc(C(C)=O)cc1COC(=O)CNC(=O)C1CCCCC1	none (no result: MEKK2wt PB1 HTS, MEKK2 mut-MEK5, MEKK3 PB1 HTS)
CC(C)CCN1CCN(Cc2ccc(C#CC(C)(C)O)s2)CC1CCO (configuration not stated)	Arr AP2 block 62 | Arr AP2 CP1 inactive | GST-FITC bead inactive
CCn1cc(C(=O)NNC(=O)c2ccc(Cl)cc2)c(=O)c2ccc(C)nc21	none
C/C=C1\COC(C(=O)NCc2ccccc2)(C(F)(F)F)C=C1C=C1CCCCC1 (configuration not stated)	none
NC(=O)C[n+]1cccc2ccccc21	none
O=C(NCCN1CCCC1=O)C1CCC(=O)N(CCc2cccc(F)c2)C1 (configuration not stated)	Arr AP2 block 59 | Arr AP2 CP1 inactive | GST-FITC bead inactive
CCSC1=N/C(=C\c2cccnc2)C(=O)N1c1ccccc1	none
